High-throughput results (PubChem BioAssay)
A selection: hits, their analogues and other compounds. The true share with any hit is near 2.5%.
NR2E3 ag-1: NR2E3 agonists in two-hybrid cells, primary screen, cell-based, luminescence, CHO-S, Gal4-NCOR/VP16-NR2E3 | 360,000 compounds, 0.35% hits | AID 602229, 2012 | inhibition of corepressor binding, % at 3.98 µM | luciferase | Photoreceptor-specific nuclear receptor (Homo sapiens), Q9Y5X4;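 active = inhibition above the mean of all tested compounds plus 3 SD, cut at about 70% in these data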;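 note: higher means lower luciferase signal from less NR2E3 corepressor binding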
Target sequence (Q9Y5X4 whole entry, looked up, the tested form may be a part): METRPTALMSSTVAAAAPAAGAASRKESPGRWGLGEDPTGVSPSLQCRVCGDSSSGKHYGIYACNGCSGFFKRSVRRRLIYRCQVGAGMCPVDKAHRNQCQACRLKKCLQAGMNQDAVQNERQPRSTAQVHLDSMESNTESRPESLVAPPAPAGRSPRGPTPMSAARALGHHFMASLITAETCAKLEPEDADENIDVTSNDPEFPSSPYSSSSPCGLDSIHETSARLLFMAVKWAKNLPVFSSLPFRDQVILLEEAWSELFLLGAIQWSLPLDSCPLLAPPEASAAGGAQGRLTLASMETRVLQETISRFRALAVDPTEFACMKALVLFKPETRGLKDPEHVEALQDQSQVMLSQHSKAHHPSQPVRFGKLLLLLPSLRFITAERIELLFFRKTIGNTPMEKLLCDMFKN
NR2E3 ag-2: inhibitors of NR2E3-RetCOR corepressor binding, primary screen, NR2E3 agonist project, biochemical, TR-FRET, GST-NR2E3, biotin-RetCOR; AID 2300, 2010; inhibition of corepressor binding, % at 4.78 µM; 320,000 compounds, 0.12% hits; 1536-well;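 active = percent inhibition above the cutoff of mean plus 3 SD of all tested compounds, set per screening campaign, cut at about 20% in these data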
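Test system – NR2E3–RetCOR corepressor complex · Quantity – NR2E3 fusion 1.35 nM · Buffer or medium – Tris pH 7.5 · Incubation – Compound–protein incubation for 5 h at 4 °C · Technique – TR-FRET, Eu(K)-anti-GST donor, streptavidin-D2 acceptor, ex 340, em 617/671 nm · Evaluation – percent inhibition of 671/617 nm emission ratio versus biotin and DMSO controls · Plate – 1536-well format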
MsrA inhibitor: bovine MsrA enzyme inhibitors, primary screen, biochemical, absorbance, HTS; inhibition, % at 15.5 µM; Methionine sulfoxide reductase A (Bos taurus); purified bovine MsrA, absorbance read-out; AID 651718, 2012; 360,000 compounds, 0.75% hits; in the data active = inhibition above about 4.5%
NadD block: inhibitors of S. aureus NadD, primary screen, biochemical, colorimetric, uHTS; purified NadD enzyme, colorimetric absorbance read-out; inhibition, % at 20 µM; 360,000 compounds, 0.78% hits; AID 602399, 2012; in the data active = inhibition above about 26%
bovine MsrA act: bovine MsrA enzyme activators, primary screen, biochemical, absorbance, HTS | activation, % at 10.6 µM | purified bovine MsrA, absorbance read-out | Methionine sulfoxide reductase A (Bos taurus) | 360,000 compounds, 0.3% hits; in the data active = activation above about 7.5%
GalR3 antagonist: GalR3 antagonists in HEK293 cells, primary screen, cell-based, fluorescence readout; Galanin receptor type 3 (Homo sapiens), O60755; inhibition, % at 3 µM; 360,000 compounds, 0.44% hits; HEK293 GalR3-CNG cAMP membrane potential fluorescence; galR3 body fused to GalR1 C-terminus;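 active = inhibition above the screen-wide average plus 3 SD, cut at about 13% in these data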;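 note: forskolin and galanin both at EC90 stimulate the cells; cAMP rise reported by CNG channel membrane potential dye signal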
GalR3 conf: GalR3 antagonist hit confirmation, cell-based, fluorescence, triplicate | shares compounds with GalR3 antagonist | HEK293 GalR3 CNG cAMP biosensor, membrane potential fluorescence; galR3 fused to GalR1 carboxy tail; challenged with forskolin and galanin at EC90 | 1,600 compounds, 59% hits | inhibition, % at 3 µM | AID 652245, 2013;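 active = inhibition above the primary screen's cutoff, the mean inhibition of all screened compounds plus 3 SD, cut at about 13% in these data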
HEK-CNG parental: nonspecific cAMP agonists in parental HEK-CNG cells, counter-screen for GalR3 antagonist project, cell-based, fluorescence, high throughput. AID 652268, 2013. HEK293-CNG parental cells, cAMP membrane potential fluorescence; normalised: DMSO wells 0%, forskolin wells 100%. 1,600 compounds, 10% hits. shares compounds with GalR3 antagonist. activation, % at 3 µM; in the data active = activation above about 1.3%
Of the large screens only hits and unclear results are named; the others gave an inactive call (follow-up assays come after a bar, where shown).

Nc1ncnc2c1ncn2[C@@H]1O[C@H](CNCc2ccc(OCC(=O)Nc3ccccn3)cc2)[C@@H](O)[C@H]1O	none (no result: NR2E3 ag-2)
COc1cc(C(Nc2ccc(S(=O)(=O)NCC3CCCO3)cc2)C(=O)NC(C)(C)C)cc(OC)c1OC (stereo not given)	GalR3 antagonist 15.9 | GalR3 conf inactive | HEK-CNG parental inactive
CCOC(=O)c1sc(NC(=O)CSc2n[nH]c(-c3ccncc3)n2)c(C#N)c1C	none
O=C(CSc1nnc(CNC(=O)c2ccccc2F)o1)c1ccccc1	none
O=C(NCC1CCN(Cc2ccc(Cl)cc2)CC1)C1CCCN(c2ncnc3c2nc2n3CCCCC2)C1 (stereo not given)	GalR3 antagonist 62 | GalR3 conf 84 | HEK-CNG parental 2.0
COc1ccccc1NS(=O)(=O)c1ccc(C)c(C(=O)NC2CCN(Cc3ccccc3)CC2)c1	GalR3 antagonist 32.5 (no result: NR2E3 ag-2) | GalR3 conf 81.3 | HEK-CNG parental inactive
CC(C)CC(c1nnnn1C(C)C)N1CCN(c2ccccc2)CC1 (stereo not given)	none (no result: GalR3 antagonist) | GalR3 conf inactive | HEK-CNG parental 6.9
FC(F)(F)c1cccc(/C=N/NC(=S)NC2CCCCC2)c1	GalR3 antagonist 89.7 | GalR3 conf 84.0 | HEK-CNG parental 2.5
Cc1cc(C)cc(N=Cc2ccc([N+](=O)[O-])s2)c1	none
O=C(Nc1ccc(Cl)cc1)N1CCSc2ccccc21	none
N/C(=N\NS(=O)(=O)c1ccc(Cl)cc1)c1ccccn1	GalR3 antagonist 14 | GalR3 conf inactive | HEK-CNG parental inactive
COc1cc(C2NC(=O)NC(C)=C2C(=O)OCc2ccc(C)cc2)cc(OC)c1O (stereo not given)	GalR3 antagonist 15 | GalR3 conf 14 | HEK-CNG parental inactive
CCNC(=O)NC(=O)C(C)Oc1ccc(C(=O)OC)cc1 (stereo not given)	GalR3 antagonist 19.8 | GalR3 conf inactive | HEK-CNG parental inactive
CN(C(=O)CSc1nc2ccccc2[nH]1)C1CCS(=O)(=O)C1 (stereo not given)	none
C=CCOc1c(Br)cc(/C=N/NC(N)=O)cc1OC	GalR3 antagonist 13.2 | GalR3 conf inactive | HEK-CNG parental inactive
CCC(C)Sc1nnc(CSc2nc3nc(C)cc(C)n3n2)o1 (stereo not given)	none
CC(C)c1ccc(CN2CCN(C(=O)CSc3nnnn3C3CC3)CC2)cc1	GalR3 antagonist 97 | GalR3 conf 107 | HEK-CNG parental inactive
O=[N+]([O-])c1ccc(Cl)c(S(=O)(=O)NCCc2ccccn2)c1	none (no result: NR2E3 ag-2)
O=C(Oc1cccc2ccccc12)c1ccncc1	none
O=C(C(=O)N1CCN(c2ccc(F)cc2)CC1)N1CCCCC1	GalR3 antagonist 18.1 | GalR3 conf inactive | HEK-CNG parental inactive
Cc1cc(C)n(C(=O)CCCCCC(=O)n2nc(C)cc2C)n1	none
CCn1nc(C(=O)OCC(=O)c2cc(C)n(Cc3cccs3)c2C)c2ccccc2c1=O	none
Cc1ccc(NC(=O)CSc2ccc3c(c2)OCCO3)c(O)c1	GalR3 antagonist 33.1 | GalR3 conf 75.5 | HEK-CNG parental inactive
O=C(Nc1ccc2oc(-c3ccccc3Cl)nc2c1)c1ncn[nH]1	none
